Measured values from ChEMBL document CHEMBL1142666, “Novel [2',5'-bis-O-(tert-butyldimethylsilyl)-beta-D-ribofuranosyl]- 3'-spiro-5''-(4''-amino-1'',2''-oxathiole-2'',2" -dioxide) derivatives with anti-HIV-1 and anti-human-cytomegalovirus activity” (J Med Chem, 2005).

Experiments:
Settings in all cases: Homo sapiens
MT4 [1] = test: Effective concentration required to inhibit HIV-2 ROD in MT-4 cell culture; type: functional, cell-based
Method in brief: (§1)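 MT-4 cells (3 × 10^5/mL) infected at ~100 CCID50/mL and mixed with compound dilutions. Cytopathicity read by trypan blue exclusion at day 5. EC50 = concentration giving 50% protection against virus-induced loss of viability.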

MT4 [2] = test: Cytostatic concentration required to inhibit MT-4 cell proliferation; type: functional
Method in brief: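 Mock-infected MT-4 cells (3 × 10^5/mL) incubated with compound dilutions for 5 days. Viable cells counted by trypan blue exclusion. CC50 = concentration reducing viable MT-4 cell number by 50%.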

CCRF-CEM [3] = test: Effective concentration required to inhibit HIV-2 ROD in CEM cell culture; type: functional, cell-based
Method in brief: (§2)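 CEM cells (4 × 10^5/mL) infected at ~100 CCID50/mL and mixed with compound dilutions. Giant cell formation scored microscopically at day 4. EC50 = concentration inhibiting virus-induced cytopathicity by 50%.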

MT4 [4] = test: Effective concentration required to inhibit HIV-1 IIIB in MT-4 cell culture; type: functional, cell-based; method in brief: as §1
CCRF-CEM [5] = test: Effective concentration required to inhibit HIV-1 IIIB in CEM cell culture; type: functional, cell-based; method in brief: as §2
HEL [6] = test: Cytostatic concentration required to inhibit HEL cell proliferation; type: functional
Method in brief: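 HEL fibroblasts seeded at 5 × 10^3 cells/well and grown 24 h, then given compound in duplicate. After 3 days at 37 °C in 5% CO2, cell number read on a Coulter counter. CC50 = concentration reducing cell growth by 50%.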

CCRF-CEM [7] = test: Cytostatic concentration required to inhibit CEM cell proliferation; type: functional
Method in brief: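 CEM cells, mock-infected, grown with serial compound dilutions for 4 days. CC50 taken as the concentration that inhibits CEM cell proliferation by 50%.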

HEL [8] = test: Effective concentration required to inhibit HCMV AD-169 in HEL Cells; type: functional, cell-based
Method in brief: (§3)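 Confluent HEL cells infected with HCMV at 100 PFU/well. After 1-2 h, residual virus removed and MEM with 2% inactivated FCS added, with compound in duplicate at 5-fold dilution steps. After 7 days at 37 °C in 5% CO2, cells fixed with ethanol and Giemsa-stained; plaques or CPE scored microscopically. IC50 interpolated graphically; mean of two independent experiments.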

HEL [9] = test: Minimal cytotoxic concentration required to cause microscopically visible alteration of cell morphology in HEL Cells; type: functional
Method in brief: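 Uninfected HEL cells exposed to compound. Minimum cytotoxic concentration is the lowest level giving a microscopically detectable change in cell morphology.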

HEL [10] = test: Effective concentration required to inhibit HCMV Davis in HEL Cells; type: functional, cell-based; method in brief: as §3

| Compound | EC50 (MT4 [1]) | CC50 (MT4 [2]) | EC50 (CCRF-CEM [3]) | EC50 (MT4 [4]) | EC50 (CCRF-CEM [5]) | CC50 (HEL [6]) | CC50 (CCRF-CEM [7]) | EC50 (HEL [8]) | MCC (HEL [9]) | EC50 (HEL [10]) |
| --- | --- | --- | --- | --- | --- | --- | --- | --- | --- | --- |
| Cc1cn([C@@H]2O[C@H](CO[Si](C)(C)C(C)(C)C)C3(OS(=O)(=O)C=C3N)[C@H]2O[Si](C)(C)C(C)(C)C)c(=O)[nH]c1=O (some centres not stated) | > 10 µM | 12 µM | > 10 µM |  |  |  |  |  |  |  |
| Cc1cn([C@@H]2O[C@H](CO[Si](C)(C)C(C)(C)C)[C@@]3(OS(=O)(=O)C=C3N)[C@H]2O[Si](C)(C)C(C)(C)C)c(=O)n(C)c1=O | > 250 µM | 230 µM | > 250 µM | 0.06 µM | 0.04 µM |  |  |  |  |  |
| Cc1cn([C@@H]2O[C@@H]3COC(=O)[C@]3(OS(C)(=O)=O)[C@H]2O)c(=O)[nH]c1=O | > 250 µM | ≥ 250 µM | > 50 µM | > 50 µM | > 50 µM | 36 µM | 160 µM | 179 µM | ≥ 400 µM | 164 µM |
| COC(=O)C(=O)NC1=CS(=O)(=O)O[C@@]12[C@@H](CO[Si](C)(C)C(C)(C)C)O[C@@H](n1cc(C)c(=O)n(C)c1=O)[C@@H]2O[Si](C)(C)C(C)(C)C | > 4 µM | 10.3 µM | > 4 µM | 0.08 µM | 0.06 µM | > 200 µM | 5.57 µM | 253 µM | > 400 µM | 179 µM |
| Cc1cn([C@@H]2O[C@H](CO[Si](C)(C)C(C)(C)C)[C@@]3(OS(=O)(=O)C=C3NC(=O)C(=O)O)[C@H]2O[Si](C)(C)C(C)(C)C)c(=O)n(C)c1=O | > 10 µM | 31.1 µM | > 50 µM | 1.3 µM | 0.23 µM | 146 µM | 72.6 µM | > 80 µM | 400 µM | 36 µM |
| Cc1cn([C@@H]2O[C@H](CO[Si](C)(C)C(C)(C)C)[C@@]3(OS(=O)(=O)C=C3NC(=O)C(N)=O)[C@H]2O[Si](C)(C)C(C)(C)C)c(=O)n(C)c1=O | > 2 µM | 9.59 µM | > 10 µM | 0.057 µM | 0.028 µM | 14.5 µM | 9.96 µM | 6.5 µM | ≥ 16 µM | 6.5 µM |
| Cc1cn([C@@H]2O[C@H](CO[Si](C)(C)C(C)(C)C)[C@@]3(OS(=O)(=O)C=C3NC(=O)C(=O)N3CCC3)[C@H]2O[Si](C)(C)C(C)(C)C)c(=O)n(C)c1=O | > 50 µM | 17.4 µM | > 10 µM | 0.8 µM | 0.7 µM | 84.4 µM | 21.6 µM | 10 µM | 65 µM | 10 µM |
| CC(=O)NC1=CS(=O)(=O)O[C@@]12[C@@H](CO[Si](C)(C)C(C)(C)C)O[C@@H](n1cc(C)c(=O)n(C)c1=O)[C@@H]2O[Si](C)(C)C(C)(C)C | > 5 µM | 10.7 µM | > 25 µM | > 5 µM | > 25 µM | > 200 µM | 25.7 µM | 40 µM | ≥ 80 µM | > 16 µM |
| Cc1cn([C@@H]2O[C@H](CO[Si](C)(C)C(C)(C)C)[C@@]3(OS(=O)(=O)C=C3NC(=O)c3ccccc3)[C@H]2O[Si](C)(C)C(C)(C)C)c(=O)n(C)c1=O | > 5 µM | 4.9 µM | > 5 µM | > 5 µM | > 5 µM | 9.7 µM | 4.91 µM | 1.3 µM | ≥ 3.2 µM | 1.2 µM |
| COC(=O)NC1=CS(=O)(=O)O[C@@]12[C@@H](CO[Si](C)(C)C(C)(C)C)O[C@@H](n1cc(C)c(=O)n(C)c1=O)[C@@H]2O[Si](C)(C)C(C)(C)C | > 20 µM | 29.9 µM | > 20 µM | > 20 µM | > 20 µM | > 200 µM | 30.7 µM | ≥ 20 µM | ≥ 50 µM | 25 µM |
| COC(=O)CC(=O)NC1=CS(=O)(=O)O[C@@]12[C@@H](CO[Si](C)(C)C(C)(C)C)O[C@@H](n1cc(C)c(=O)n(C)c1=O)[C@@H]2O[Si](C)(C)C(C)(C)C | > 5 µM | 11.9 µM | > 25 µM | 19.5 µM | ≥ 5 µM | 29 µM | 29.7 µM | 9 µM | 400 µM | 10 µM |
| C=C(C)C(=O)NC(=O)NC1=CS(=O)(=O)O[C@@]12[C@@H](CO[Si](C)(C)C(C)(C)C)O[C@@H](n1cc(C)c(=O)n(C)c1=O)[C@@H]2O[Si](C)(C)C(C)(C)C | > 0.8 µM | 1.19 µM | > 0.8 µM | > 0.8 µM | > 0.8 µM | 1.2 µM | 1.2 µM | > 20 µM | 20 µM | > 4 µM |
| CCOC(=O)CN1C(=O)CN(C(=O)NC2=CS(=O)(=O)O[C@@]23[C@@H](CO[Si](C)(C)C(C)(C)C)O[C@@H](n2cc(C)c(=O)n(C)c2=O)[C@@H]3O[Si](C)(C)C(C)(C)C)C1=O | > 2 µM | 1.43 µM | > 2 µM | 0.88 µM | 0.24 µM | 2.5 µM | 1.42 µM | 0.29 µM | ≥ 3.2 µM | 0.32 µM |
| COC(=O)CNC1=CS(=O)(=O)O[C@@]12[C@@H](CO[Si](C)(C)C(C)(C)C)O[C@@H](n1cc(C)c(=O)n(C)c1=O)[C@@H]2O[Si](C)(C)C(C)(C)C | > 125 µM | 105 µM | > 125 µM | 1.61 µM | 0.6 µM | 160 µM | 96 µM | > 400 µM | ≥ 400 µM | > 400 µM |
| Cc1cn([C@@H]2O[C@H](CO[Si](C)(C)C(C)(C)C)[C@@]3(OS(=O)(=O)C=C3NCC(=O)OCc3ccccc3)[C@H]2O[Si](C)(C)C(C)(C)C)c(=O)n(C)c1=O | > 250 µM | > 250 µM | > 250 µM |  | 6.7 µM | > 200 µM | > 250 µM | > 400 µM | ≥ 400 µM | > 400 µM |
| Cc1cn([C@@H]2O[C@@H]3COC4(O)CS(=O)(=O)O[C@@]34[C@H]2O)c(=O)[nH]c1=O (some centres not stated) | > 100 µM | > 100 µM | > 100 µM | > 100 µM | > 100 µM |  | > 100 µM |  |  |  |
| Cc1cn([C@@H]2O[C@@H]3COC4(O)CS(=O)(=O)O[C@@]34[C@H]2O[Si](C)(C)C(C)(C)C)c(=O)[nH]c1=O (some centres not stated) | > 100 µM | > 100 µM | > 100 µM | > 100 µM | > 100 µM |  | > 100 µM |  |  |  |
| CCOC(=O)NC(=O)NC1=CS(=O)(=O)O[C@@]12[C@@H](CO[Si](C)(C)C(C)(C)C)O[C@@H](n1cc(C)c(=O)n(C)c1=O)[C@@H]2O[Si](C)(C)C(C)(C)C | > 2 µM |  | > 2 µM | > 2 µM | > 2 µM | 14 µM | 3 µM | 2.3 µM | 16 µM | 1.8 µM |
| Cc1cn([C@@H]2O[C@H](CO[Si](C)(C)C(C)(C)C)[C@@]3(OS(=O)(=O)C=C3NC(N)=O)[C@H]2O[Si](C)(C)C(C)(C)C)c(=O)n(C)c1=O | > 2 µM | 3.7 µM | > 2 µM | > 2 µM | > 2 µM | 11 µM | 4.36 µM | > 3.2 µM | 16 µM | 2 µM |
| Cc1cn([C@@H]2O[C@H](CO[Si](C)(C)C(C)(C)C)[C@@]3(OS(=O)(=O)C=C3NC(=O)NC(=O)c3ccccc3)[C@H]2O[Si](C)(C)C(C)(C)C)c(=O)n(C)c1=O | > 10 µM | 3.33 µM | > 2 µM | > 2 µM | > 2 µM | ≥ 200 µM | 2.29 µM | 1.2 µM | ≥ 80 µM | 0.8 µM |
| CCOC(=O)CNC(=O)NC1=CS(=O)(=O)O[C@@]12[C@@H](CO[Si](C)(C)C(C)(C)C)O[C@@H](n1cc(C)c(=O)n(C)c1=O)[C@@H]2O[Si](C)(C)C(C)(C)C | > 2 µM | 3.78 µM | > 2 µM | > 2 µM | > 2 µM | 13 µM | 5.02 µM | > 3.2 µM | 16 µM | > 3.2 µM |
| CCNC(=O)NC1=CS(=O)(=O)O[C@@]12[C@@H](CO[Si](C)(C)C(C)(C)C)O[C@@H](n1cc(C)c(=O)n(C)c1=O)[C@@H]2O[Si](C)(C)C(C)(C)C | > 2 µM |  | > 2 µM | > 2 µM | > 2 µM | 10 µM | 4.26 µM | 1.8 µM | ≥ 3.2 µM | 2 µM |
